By MIC is commonly meant the lowest concentration found to suppress growth.

Each structure is given as a SMILES string. In brackets after ≈: the same amount, converted by molar mass.

This is an account of results in ChEMBL document CHEMBL4049410, “Novel benzimidazolyl tetrahydroprotoberberines: Design, synthesis, antimicrobial evaluation and multi-targeting exploration” (2017).

In experiment [1] the test system is Staphylococcus aureus. Put plainly: Antibacterial activity against methicillin-resistant Staphylococcus aureus N315 after 24 hrs by two-fold serial dilution assay. The format is functional. To be noted: Staphylococcus aureus, N315, 24 h; read-out: MIC.
The test system of a further experiment is Bacillus subtilis. Kind of experiment: Antibacterial activity against Bacillus subtilis after 24 hrs by two-fold serial dilution assay. The experiment is classed as functional. Conditions: Bacillus subtilis, 24 h; read-out: MIC. The procedure, abridged:
(§1)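 Twofold serial broth dilution following NCCLS guidance, with Chloromycin, Norfloxacin and Fluconazole as positive controls. MIC in μM is the lowest concentration giving complete inhibition of visible bacterial or fungal growth.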

A further experiment has as its system Micrococcus luteus. Kind of experiment: Antibacterial activity against Micrococcus luteus ATCC 4698 after 24 hrs by two-fold serial dilution assay. To be noted: Micrococcus luteus, NCTC 2665, 24 h; read-out: MIC. The format is functional, NCTC 2665. The procedure, abridged: as §1
Experiment [2] deals with Staphylococcus aureus. Put plainly: Antibacterial activity against Staphylococcus aureus ATCC 25923 after 24 hrs by two-fold serial dilution assay. The format is functional. Conditions: Staphylococcus aureus, ATCC 25923, 24 h; read-out: MIC. In a few lines:
as §1

Experiment [3] relates to Escherichia coli. Put plainly: Antibacterial activity against Escherichia coli JM109 after 24 hrs by two-fold serial dilution assay. The format is functional. Conditions: Escherichia coli, JM109, 24 h; read-out: MIC. The procedure, abridged:
as §1

In experiment [4] the test system is Escherichia coli. Kind of experiment: Antibacterial activity against Escherichia coli DH52 after 24 hrs by two-fold serial dilution assay. The format is functional. To be noted: Escherichia coli, DH52, 24 h; read-out: MIC. The procedure, abridged:
as §1

Another experiment has as its system Shigella dysenteriae. Put plainly: Antibacterial activity against Shigella dysenteriae after 24 hrs by two-fold serial dilution assay. The experiment is classed as functional. To be noted: Shigella dysenteriae, 24 h; read-out: MIC.
In the next experiment the test system is Pseudomonas aeruginosa. Put plainly: Antibacterial activity against Pseudomonas aeruginosa after 24 hrs by two-fold serial dilution assay. To be noted: Pseudomonas aeruginosa, 24 h; read-out: MIC. The experiment is classed as functional. In a few lines: as §1
Another experiment relates to Salmonella typhi. Kind of experiment: Antibacterial activity against Bacillus typhi after 24 hrs by two-fold serial dilution assay. The experiment is classed as functional, Salmonella enterica subsp. enterica serovar Typhi. Conditions: Salmonella enterica, 24 h; read-out: MIC.
For the next experiment, the system named is Proteus vulgaris. Put plainly: Antibacterial activity against Bacillus proteus ATCC 13315 after 24 hrs by two-fold serial dilution assay. The format is functional. To be noted: Proteus vulgaris, ATCC 13315, 24 h; read-out: MIC. The procedure, abridged: as §1
The next experiment concerns Pichia norvegensis. Put plainly: Antifungal activity against Candida mycoderma after 24 hrs by two-fold serial dilution assay. The experiment is classed as functional. To be noted: Pichia norvegensis, 24 h; read-out: MIC. The procedure, abridged:
as §1

A further experiment has as its system Cyberlindnera jadinii. Kind of experiment: Antifungal activity against Candida utilis after 24 hrs by two-fold serial dilution assay. The experiment is classed as functional. Conditions: Williopsis jadinii, 24 h; read-out: MIC. The procedure, abridged:
as §1

A further experiment relates to Saccharomyces cerevisiae. Put plainly: Antifungal activity against Saccharomyces cerevisiae after 24 hrs by two-fold serial dilution assay. Conditions: Saccharomyces cerevisiae, 24 h; read-out: MIC. The experiment is classed as functional. In a few lines: as §1
Another experiment concerns Aspergillus flavus. Kind of experiment: Antifungal activity against Aspergillus flavus after 24 hrs by two-fold serial dilution assay. Conditions: Aspergillus flavus, 24 h; read-out: MIC. The format is functional. In a few lines:
as §1

The next experiment concerns Candida albicans. Kind of experiment: Antifungal activity against Candida albicans ATCC 76615 after 24 hrs by two-fold serial dilution assay. The format is functional. Conditions: Candida albicans, ATCC 76615, 24 h; read-out: MIC. The procedure, abridged: as §1

With `CCn1c(-c2cc(OC)c(O)c3c2CC2c4cc5c(cc4CCN2C3)OCO5)nc2ccccc21` (stereo not given), the MIC in the experiment with Staphylococcus aureus [1] was found to be 14.2 µM (≈ 6.67 µg/mL); in the experiment with Bacillus subtilis, 34.1 µM (≈ 16 µg/mL); in the experiment with Micrococcus luteus, 28.4 µM (≈ 13.3 µg/mL); in the experiment on Staphylococcus aureus [2] it was 28.4 µM (≈ 13.3 µg/mL); with Escherichia coli [3], 28.4 µM (≈ 13.3 µg/mL); in the experiment with Escherichia coli [4], 136 µM (≈ 64 µg/mL). Moreover, the MIC with Shigella dysenteriae worked out at 136 µM (≈ 64 µg/mL); in the experiment with Pseudomonas aeruginosa, 68.2 µM (≈ 32 µg/mL); in the experiment with Salmonella typhi, 14.2 µM (≈ 6.67 µg/mL); with Proteus vulgaris it was 56.8 µM (≈ 26.7 µg/mL); in the experiment on Pichia norvegensis, 56.8 µM (≈ 26.7 µg/mL); with Cyberlindnera jadinii, 34.1 µM (≈ 16 µg/mL). The MIC in the experiment with Saccharomyces cerevisiae stood at 22.7 µM (≈ 10.7 µg/mL); in the experiment with Aspergillus flavus it was 56.8 µM (≈ 26.7 µg/mL); in the experiment with Candida albicans it was 17 µM (≈ 7.98 µg/mL).

Consider `CCCn1c(-c2cc(OC)c(O)c3c2CC2c4cc5c(cc4CCN2C3)OCO5)nc2ccccc21` (stereo not given), for which the MIC in the experiment on Staphylococcus aureus [1] was determined as 55.2 µM (≈ 26.7 µg/mL); in the experiment with Bacillus subtilis, 110 µM (≈ 53.3 µg/mL); in the experiment with Micrococcus luteus, 110 µM (≈ 53.3 µg/mL); with Staphylococcus aureus [2], 44.1 µM (≈ 21.3 µg/mL); with Escherichia coli [3], 110 µM (≈ 53.3 µg/mL); with Escherichia coli [4], 110 µM (≈ 53.3 µg/mL). Further, the minimum inhibitory concentration (MIC) in the experiment on Shigella dysenteriae is 265 µM (≈ 128 µg/mL); with Pseudomonas aeruginosa it was 66.2 µM (≈ 32 µg/mL); with Salmonella typhi it was 27.6 µM (≈ 13.3 µg/mL); in the experiment on Proteus vulgaris, 22.1 µM (≈ 10.7 µg/mL); in the experiment on Pichia norvegensis, 13.8 µM (≈ 6.67 µg/mL); in the experiment with Cyberlindnera jadinii, 27.6 µM (≈ 13.3 µg/mL). Besides, the minimum inhibitory concentration (MIC) in the experiment with Saccharomyces cerevisiae was determined as 132 µM (≈ 64 µg/mL); with Aspergillus flavus it was 66.2 µM (≈ 32 µg/mL); in the experiment on Candida albicans it was 22.1 µM (≈ 10.7 µg/mL).

For the compound `COc1cc(-c2nc3ccccc3n2Cc2ccc(Cl)c(Cl)c2)c2c(c1O)CN1CCc3cc4c(cc3C1C2)OCO4` (stereo not given), the minimum inhibitory concentration (MIC) in the experiment with Staphylococcus aureus [1] is 22.2 µM (≈ 13.3 µg/mL); in the experiment with Bacillus subtilis, 22.2 µM (≈ 13.3 µg/mL); in the experiment on Micrococcus luteus, 107 µM (≈ 64 µg/mL); with Staphylococcus aureus [2] it was 35.5 µM (≈ 21.3 µg/mL); in the experiment on Escherichia coli [3] it was 44.4 µM (≈ 26.7 µg/mL); in the experiment on Escherichia coli [4], 44.4 µM (≈ 26.7 µg/mL). Moreover, the MIC stood at 44.4 µM (≈ 26.7 µg/mL) in the experiment with Shigella dysenteriae; 35.5 µM (≈ 21.3 µg/mL) in the experiment with Pseudomonas aeruginosa; 53.3 µM (≈ 32 µg/mL) in the experiment with Salmonella typhi; 22.2 µM (≈ 13.3 µg/mL) in the experiment with Proteus vulgaris; 53.3 µM (≈ 32 µg/mL) in the experiment with Pichia norvegensis; 44.4 µM (≈ 26.7 µg/mL) in the experiment on Cyberlindnera jadinii. The figures for the MIC in the experiment on Saccharomyces cerevisiae, in the experiment on Aspergillus flavus and in the experiment with Candida albicans were 26.6 µM (≈ 16 µg/mL), 88.8 µM (≈ 53.3 µg/mL) and 44.4 µM (≈ 26.7 µg/mL), respectively.

In the case of `COc1ccc(Cn2c(-c3cc(OC)c(O)c4c3CC3c5cc6c(cc5CCN3C4)OCO6)nc3ccccc32)cc1` (stereo not given), the MIC stood at 57 µM (≈ 32 µg/mL) in the experiment on Staphylococcus aureus [1]; 19 µM (≈ 10.7 µg/mL) in the experiment with Bacillus subtilis; 57 µM (≈ 32 µg/mL) in the experiment with Micrococcus luteus; 47.5 µM (≈ 26.7 µg/mL) with Staphylococcus aureus [2]; 38 µM (≈ 21.3 µg/mL) in the experiment with Escherichia coli [3]; 95 µM (≈ 53.4 µg/mL) with Escherichia coli [4]. The minimum inhibitory concentration (MIC) in the experiment with Shigella dysenteriae is 57 µM (≈ 32 µg/mL); in the experiment on Pseudomonas aeruginosa it was 38 µM (≈ 21.3 µg/mL); with Salmonella typhi, 47.5 µM (≈ 26.7 µg/mL); with Proteus vulgaris it was 47.5 µM (≈ 26.7 µg/mL); in the experiment on Pichia norvegensis, 57 µM (≈ 32 µg/mL); in the experiment on Cyberlindnera jadinii it was 57 µM (≈ 32 µg/mL). Further, the MIC in the experiment on Saccharomyces cerevisiae turned out to be 38 µM (≈ 21.3 µg/mL); with Aspergillus flavus, 23.8 µM (≈ 13.4 µg/mL); in the experiment on Candida albicans, 38 µM (≈ 21.3 µg/mL).

Regarding `COc1cc(-c2nc3ccccc3n2Cc2ccc(Cl)cc2Cl)c2c(c1O)CN1CCc3cc4c(cc3C1C2)OCO4` (stereo not given), the MIC in the experiment on Staphylococcus aureus [1] stood at 53.3 µM (≈ 32 µg/mL); in the experiment with Bacillus subtilis, 11.1 µM (≈ 6.67 µg/mL); with Micrococcus luteus, 44.4 µM (≈ 26.7 µg/mL); in the experiment on Staphylococcus aureus [2], 22.2 µM (≈ 13.3 µg/mL); with Escherichia coli [3] it was 35.5 µM (≈ 21.3 µg/mL); in the experiment with Escherichia coli [4] it was 107 µM (≈ 64 µg/mL). Also, the minimum inhibitory concentration (MIC) in the experiment on Shigella dysenteriae worked out at 71.1 µM (≈ 42.7 µg/mL); in the experiment on Pseudomonas aeruginosa, 88.8 µM (≈ 53.3 µg/mL); in the experiment with Salmonella typhi it was 22.2 µM (≈ 13.3 µg/mL); with Proteus vulgaris, 17.7 µM (≈ 10.6 µg/mL); in the experiment on Pichia norvegensis, 13.3 µM (≈ 7.99 µg/mL); with Cyberlindnera jadinii, 22.2 µM (≈ 13.3 µg/mL). Moreover, the minimum inhibitory concentration (MIC) was 26.6 µM (≈ 16 µg/mL) in the experiment on Saccharomyces cerevisiae, 71.1 µM (≈ 42.7 µg/mL) in the experiment on Aspergillus flavus and 22.2 µM (≈ 13.3 µg/mL) in the experiment on Candida albicans.

Regarding `CCCCCCCCCCCCn1c(-c2cc(OC)c(O)c3c2CC2c4cc5c(cc4CCN2C3)OCO5)nc2ccccc21` (stereo not given), the minimal inhibitory concentration (MIC) with Staphylococcus aureus [1] is 175 µM (≈ 107 µg/mL); in the experiment on Bacillus subtilis, 35 µM (≈ 21.3 µg/mL); in the experiment on Micrococcus luteus it was 105 µM (≈ 64 µg/mL); with Staphylococcus aureus [2] it was 26.2 µM (≈ 16 µg/mL); in the experiment with Escherichia coli [3], 26.2 µM (≈ 16 µg/mL); in the experiment with Escherichia coli [4], 87.5 µM (≈ 53.4 µg/mL). The minimal inhibitory concentration (MIC) with Shigella dysenteriae stood at 175 µM (≈ 107 µg/mL); in the experiment on Pseudomonas aeruginosa, 17.5 µM (≈ 10.7 µg/mL); in the experiment on Salmonella typhi, 8.7 µM (≈ 5.31 µg/mL); with Proteus vulgaris, 5.5 µM (≈ 3.35 µg/mL); with Pichia norvegensis it was 3.3 µM (≈ 2.01 µg/mL); with Cyberlindnera jadinii it was 17.5 µM (≈ 10.7 µg/mL). The MIC with Saccharomyces cerevisiae came out at 70 µM (≈ 42.7 µg/mL); with Aspergillus flavus it was 43.8 µM (≈ 26.7 µg/mL); with Candida albicans, 5.5 µM (≈ 3.35 µg/mL).
